UBC9 SUMO inh – blocks human SUMOylation mediated by UBC9 | AID 2006 | 0.36% of 290,000 active | P63279 | inhibition, % at 35 µM | HTRF SUMOylation assay, SAE1/SAE2 + UBC9, in vitro; in the data active = inhibition above about 50%, passing the limit was not always enough
NSD2 inh – inhibitors of human histone methyltransferase NSD2 | AID 743445 | inhibition, % at 12.5 µM | 0.54% of 310,000 active | NSD2 peptide methylation, AlphaScreen, 120 min; in the data active = inhibition above about 50%
CTSL1 counter – blocks F. hepatica cathepsin L1 in PFM18AAP counter-screen; recombinant F. hepatica cathepsin L1, Z-Leu-Arg-MCA fluorescence; inhibition, % at 5.96 µM; 0.49% of 300,000 active;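 active = inhibition above the mean of all tested compounds plus 3 SD, set per screening campaign, cut at about 17% in these data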;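 note: 0% = plate median of test compound wells and 100% = 1 µM Z-Phe-Ala-diazomethylketone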
TDP2 inh – TDP2 (human) inhibition, absorbance primary screen; O95551; inhibition, % at 12.8 µM; 0.34% of 370,000 active; recombinant TDP2, T5PNP hydrolysis, p-nitrophenol absorbance 415 nm;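 active = inhibition above the mean of all tested compounds plus 3 SD, set per campaign, cut at about 25% in these data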;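 note: 0% = DMSO with enzyme and 100% = buffer with substrate but no TDP2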
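Evaluation: % inhibition relative to enzyme-containing and enzyme-free wells. Material: recombinant human TDP2. Benchmarks: enzyme-free and DMSO wells. Timing: enzyme reaction with compound for 2 h at 37 °C. Compound dosing: 12.8 µM only. Measured by: p-Nitrophenol epi absorbance. Reagent: T5PNP substrate at 5 mM, a TopII-DNA adduct mimic. Replication: single well per compound.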
* marks the source's active call; other numbers are inactive results. A selection: hits, their analogues and other compounds. The true share with any hit is near 1.2%.

Cc1ccc(Cl)cc1N1C(=O)CC(Sc2ncccn2)C1=O (configuration not stated) was read as UBC9 SUMO inh 6, NSD2 inh -3, CTSL1 counter -4 and TDP2 inh -15.
For CN(CC(=O)Nc1ccccc1Cl)C(=O)CN1C(=O)C2CCCCC2C1=O (configuration not stated) the results were NSD2 inh -2, CTSL1 counter -1 and TDP2 inh -19.
`O=C(Nc1ccc(Br)cc1)c1ccc(N2C(=O)C3CC=C(Cl)CC3C2=O)cc1` (configuration not stated) gave UBC9 SUMO inh 53*, NSD2 inh 0, CTSL1 counter 0 and TDP2 inh -3.
C/C(CC(=O)Nc1ccc(Cl)c(Cl)c1)=N\NC(N)=S was read as UBC9 SUMO inh 16, NSD2 inh -1, CTSL1 counter 30* and TDP2 inh 6.
C=C(CCC(=O)c1ccccc1)C(=O)c1ccccc1 was read as UBC9 SUMO inh -6, NSD2 inh 4, CTSL1 counter 41* and TDP2 inh 1.
`Cc1cc(NC(=O)c2cccc(S(=O)(=O)N3CCOCC3)c2)no1` gave UBC9 SUMO inh 29, NSD2 inh 1, CTSL1 counter 4 and TDP2 inh -7.
CCCN1Cc2cccc(C(=O)NCc3cccs3)c2C1=O was read as UBC9 SUMO inh 4, NSD2 inh -1, CTSL1 counter 18* and TDP2 inh 1.
`CC(C)(C)C(c1nc2ccccc2[nH]1)n1c(-c2ccsc2)nc2ccccc21` (configuration not stated) gave TDP2 inh -3.
For CC(=O)c1ccc(NC(=O)COC(=O)CCC2CCCC2)cc1 the results were NSD2 inh 14 and TDP2 inh -7.
`NC(=O)c1nsc(C(=O)N(CC(=O)NC2CCCC2)c2cccc(C(F)(F)F)c2)c1N` gave UBC9 SUMO inh -12, NSD2 inh 1, CTSL1 counter 20* and TDP2 inh 12.
Screening O=[N+]([O-])c1cccc(-c2ccc3nnc(SCc4cccnc4)n3n2)c1 returned NSD2 inh 13 and TDP2 inh -4.
`CC(=O)Oc1cc(C(=O)OCC(=O)NC23CC4CC(CC(C4)C2)C3)cc(OC(C)=O)c1OC(C)=O` gave TDP2 inh 1.
COC(=O)C[C@H]1CC[C@@H]2[C@@H](COc3ccc(NC(=O)Nc4cccc(C)c4)cc3C(=O)N2C)O1 was read as TDP2 inh 2.
`CCOCCCNC(=O)c1ccc(Cn2c(=S)[nH]c3c([nH]c4ccc(OC)cc43)c2=O)cc1` gave UBC9 SUMO inh 18, NSD2 inh 1, CTSL1 counter -3 and TDP2 inh 1.
Screening Nc1c(/C=C2/C=CC(=O)C(O)=C2)c(=O)nc2sc(CC(=O)N3CCCC3)nn12 returned UBC9 SUMO inh 6, NSD2 inh 119*, CTSL1 counter 3 and TDP2 inh 0.
`NC(=S)N/N=C1/CCSc2ccc3ccccc3c21` gave UBC9 SUMO inh 6, CTSL1 counter 25* and TDP2 inh -10.
For COc1cc(OC)c(OC)cc1CCC(C)NCCC(c1ccccc1)c1ccccc1 (configuration not stated) the results were UBC9 SUMO inh -5, NSD2 inh 71*, CTSL1 counter 0 and TDP2 inh 5.
Screening CCOC(=O)[C@@]12CN(C(=O)OC(C)(C)C)CC=C1N(Cc1ccc(OC)cc1)C(=O)[C@H]2CC(=O)NCCCCc1ccccc1 returned TDP2 inh -7.
Screening Cc1ccc(S(=O)(=O)N[C@@H](Cc2ccccc2)C(=O)CCl)cc1 returned UBC9 SUMO inh -12, CTSL1 counter 70* and TDP2 inh 10.
Screening COC(C[C@H]1O[C@@H]1C(=O)[C@H](C)OCc1ccccc1)OC returned CTSL1 counter 74* and TDP2 inh 1.
Screening O=C(C1=C(O)C(=O)N(CC2CCCO2)C1c1ccccc1)c1ccco1 (configuration not stated) returned UBC9 SUMO inh 8, NSD2 inh 2, CTSL1 counter 1 and TDP2 inh 4.
`C[C@@H]1CN([C@H](C)CO)C(=O)c2cc(NS(=O)(=O)c3ccccc3)ccc2O[C@@H](C)CCCCO[C@@H]1CN(C)Cc1ccc(Cl)c(Cl)c1` gave TDP2 inh -4.
`O=C(NCCc1ccccc1)c1ccc(NS(=O)(=O)c2ccc3[nH]c(=O)[nH]c3c2)cc1` gave NSD2 inh 0, CTSL1 counter 2 and TDP2 inh 9.
COCCCNc1nc2c(-c3cccc(C)c3)nnn2c2ccccc12 was read as UBC9 SUMO inh 41, CTSL1 counter 18* and TDP2 inh 6.
Screening O=C(NC(=C(Cl)Cl)S(=O)(=O)c1ccc(Cl)cc1)c1ccccc1 returned UBC9 SUMO inh 6, NSD2 inh 5, CTSL1 counter 30* and TDP2 inh -3.
Screening Cn1c(=O)c(C(=O)COc2ccc(F)cc2Cl)c(N)n(Cc2ccccc2)c1=O returned UBC9 SUMO inh -7, NSD2 inh -3, CTSL1 counter 31* and TDP2 inh -3.
O=C(C[n+]1ccccc1)N/N=C/c1ccccc1[N+](=O)[O-] was read as UBC9 SUMO inh 10, NSD2 inh -3, CTSL1 counter 6 and TDP2 inh -13.
For CCOC(=O)c1c(NCC2CCCO2)c2ccccc2[nH]c1=O (configuration not stated) the results were UBC9 SUMO inh 0, NSD2 inh -4, CTSL1 counter 0 and TDP2 inh -2.
For Cc1ccc(CN(Cc2ccco2)C(=O)c2ccco2)cc1 the results were UBC9 SUMO inh -7, NSD2 inh 5, CTSL1 counter 4 and TDP2 inh -9.
COc1ccc(CN2C(=O)Cc3c2nc(N)c2c(N)nc(N4CCOCC4)c(C#N)c32)cc1 was read as UBC9 SUMO inh 101*, NSD2 inh 0, CTSL1 counter 3 and TDP2 inh 0.
Cc1ccccc1NC(=O)NCc1ccccn1 was read as NSD2 inh -3, CTSL1 counter -3 and TDP2 inh -1.
For Cn1cc(/C=N/NC(N)=S)c2ccccc21 the results were UBC9 SUMO inh -3, NSD2 inh 1, CTSL1 counter 100* and TDP2 inh -4.
For CCCOc1cccn2c(N(C=O)Cc3ccc(OC)cc3)c(CC)nc12 the results were NSD2 inh 0 and TDP2 inh 0.
COc1cccc(CN(CC(=O)NCc2ccccc2)C(=O)c2csnn2)c1 was read as UBC9 SUMO inh 7, NSD2 inh 2, CTSL1 counter -2 and TDP2 inh -9.
